ChEMBL document CHEMBL1944556, “Natural Product Based 6-Hydroxy-2,3,4,6-tetrahydropyrrolo[1,2-a]pyrimidinium Scaffold as A New Antifungal Template” (ACS Med Chem Lett, 2011)
Converted amounts (≈) assume the structure as drawn. The source made the active and inactive calls. The rule behind the calls is not given here.

Legend:
Cryptococcus neoformans [1] = assay: Antifungal activity against Cryptococcus neoformans ATCC 90113; type: functional
Procedure, shortened: (§1)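 Read-outs were MIC and MFC, in μg/mL. MFC is the lowest concentration that kills the fungus.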

Aspergillus fumigatus [2] = assay: Antifungal activity against Aspergillus fumigatus ATCC 90906; type: functional; procedure, shortened: as §1
[3] = Selectivity index of IC50 for african green monkey Vero cells to MFC for Cryptococcus neoformans ATCC 90113; type: toxicity, cell-based; conditions: read-out: Selectivity Index
Procedure, shortened: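 The index is the Vero cell cytotoxicity IC50 divided by the MFC against C. neoformans.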

Vero = assay: Cytotoxicity against african green monkey Vero cells; type: cell-based; conditions: Chlorocebus sabaeus
Aspergillus fumigatus [4] = assay: Antifungal activity against Aspergillus fumigatus ATCC 90906 at 20 ug/ml; type: functional, organism-based
Candida albicans [5] = assay: Antifungal activity against Candida albicans ATCC 90028; type: functional; procedure, shortened: as §1
Cryptococcus neoformans [6] = assay: Antifungal activity against Cryptococcus neoformans ATCC 66031; type: functional
[7] = tested on: Cryptococcus bacillisporus; assay: Antifungal activity against fluconazole-resistant Cryptococcus gattii ATCC 32609; type: functional
Candida albicans [8] = assay: Antifungal activity against fluconazole-resistant Candida albicans isolate 17 isolated from AIDS patient; type: functional
Aspergillus fumigatus [9] = assay: Antifungal activity against Aspergillus fumigatus ATCC 13073; type: functional
Procedure, shortened: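 Panel of 23 fungal strains assayed by the group's previously published protocol. Read-outs in μg/mL are the MIC and the MFC, the lowest concentration that kills the fungus. The highest concentration tested was 160 μg/mL, or 5 μg/mL for some agents.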

Candida albicans [10] = assay: Antifungal activity against amphotericin-B-resistant Candida albicans ATCC 200955; type: functional
Aspergillus flavus [11] = assay: Antifungal activity against Aspergillus flavus ATCC 204304; type: functional
Procedure, shortened: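 Panel of 23 fungal strains assayed by the group's previously published protocol. Read-outs in μg/mL are the MIC and the MFC, the lowest concentration that kills the fungus.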

Aspergillus niger [12] = assay: Antifungal activity against Aspergillus niger ATCC 16404 at 5 ug/ml; type: functional, organism-based
Aspergillus niger [13] = assay: Antifungal activity against Aspergillus niger ATCC 16404 at 160 ug/ml; type: functional, organism-based
Aspergillus flavus [14] = assay: Antifungal activity against Aspergillus flavus ATCC 204304 at 160 ug/ml; type: functional, organism-based
Nakaseomyces glabratus [15] = assay: Antifungal activity against intrinsically fluconazole-resistant Candida glabrata ATCC 90030 at 160 ug/ml; type: functional, organism-based
Candida parapsilosis [16] = assay: Antifungal activity against Candida parapsilosis ATCC 22019 at 160 ug/ml; type: functional, organism-based
Candida albicans [17] = assay: Antifungal activity against Candida albicans ATCC 32354 at 160 ug/ml; type: functional, organism-based
Candida albicans [18] = assay: Antifungal activity against Candida albicans ATCC 32354; type: functional
Aspergillus fumigatus [19] = assay: Antifungal activity against Aspergillus fumigatus ATCC 90906 at 160 ug/ml; type: functional, organism-based
Candida albicans [20] = assay: Antifungal activity against fluconazole-resistant Candida albicans isolate 1 isolated from AIDS patient; type: functional
Candida albicans [21] = assay: Antifungal activity against Candida albicans ATCC 90028 at 160 ug/ml; type: functional, organism-based
Pichia kudriavzevii = assay: Antifungal activity against intrinsically fluconazole-resistant Candida krusei ATCC 6258; type: functional
Nakaseomyces glabratus [22] = assay: Antifungal activity against intrinsically fluconazole-resistant Candida glabrata ATCC 90030; type: functional
Candida albicans [23] = assay: Antifungal activity against amphotericin-B-resistant Candida albicans ATCC 200955 at 160 ug/ml; type: functional, organism-based
Candida parapsilosis [24] = assay: Antifungal activity against Candida parapsilosis ATCC 22019; type: functional; conditions: Lodderomyces parapsilosis
Candida albicans [25] = assay: Antifungal activity against Candida albicans ATCC 14053; type: functional; procedure, shortened: as §1
Candida albicans [26] = assay: Antifungal activity against Candida albicans ATCC 60193 at 160 ug/ml; type: functional, organism-based
Aspergillus fumigatus [27] = assay: Antifungal activity against Aspergillus fumigatus ATCC 204305 at 160 ug/ml; type: functional, organism-based
Candida albicans [28] = assay: Antifungal activity against fluconazole-resistant Candida albicans isolate 1 isolated from AIDS patient at 160 ug/ml; type: functional, organism-based
Candida albicans [29] = assay: Antifungal activity against Candida albicans ATCC 60193; type: functional
Candida albicans [30] = assay: Antifungal activity against fluconazole-resistant Candida albicans isolate 17 isolated from AIDS patient at 160 ug/ml; type: functional, organism-based
Aspergillus fumigatus [31] = assay: Antifungal activity against Aspergillus fumigatus ATCC 13073 at 160 ug/ml; type: functional, organism-based
Candida tropicalis [32] = assay: Antifungal activity against Candida tropicalis ATCC 750; type: functional
Candida tropicalis [33] = assay: Antifungal activity against Candida tropicalis ATCC 750 at 160 ug/ml; type: functional, organism-based
Candida albicans [34] = assay: Antifungal activity against Candida albicans ATCC 14053 at 160 ug/ml; type: functional, organism-based
Candida albicans [35] = assay: Antifungal activity against Candida albicans ATCC 90028 at 20 ug/ml; type: functional, organism-based
Cryptococcus neoformans [36] = assay: Antifungal activity against Cryptococcus neoformans ATCC 90113 at 20 ug/ml; type: functional, organism-based
Aspergillus fumigatus [37] = assay: Antifungal activity against Aspergillus fumigatus ATCC 204305; type: functional

CCCCCCCCCCCCCCCCCCC1(O)C=CC2=[N+](C)CCCN21.[I-] (centres undefined)
MFC (Cryptococcus neoformans [1]): 1.97 µg/mL
MIC (Cryptococcus neoformans [1]): 1.61 µg/mL
MIC (Aspergillus fumigatus [2]): 10 µg/mL
selectivity ratio [3]: 6
IC50 (Vero): 12.3 µg/mL
Activity (Aspergillus fumigatus [4]): inactive
MFC (Candida albicans [5]): 2.5 µg/mL
MIC (Candida albicans [5]): 2.5 µg/mL

CCCCCCCCCCCCCCCCC1(O)C=CC2=[N+](C)CCCN21.[I-] (centres undefined)
MFC (Cryptococcus neoformans [1]): 1.25 µg/mL
MIC (Cryptococcus neoformans [1]): 1.25 µg/mL
MFC (Aspergillus fumigatus [2]): 5 µg/mL
MIC (Aspergillus fumigatus [2]): 5 µg/mL
selectivity ratio [3]: 13
IC50 (Vero): 16 µg/mL
MFC (Candida albicans [5]): 2.5 µg/mL
MIC (Candida albicans [5]): 2.5 µg/mL

CCCCCCCCCCCCC1(O)C=CC2=[N+](C)CCCN21.[I-] (centres undefined)
MFC (Cryptococcus neoformans [1]): 0.63 µg/mL
MIC (Cryptococcus neoformans [1]): 0.63 µg/mL
MFC (Aspergillus fumigatus [2]): 10 µg/mL
MIC (Aspergillus fumigatus [2]): 5 µg/mL
selectivity ratio [3]: 29
IC50 (Vero): 18.3 µg/mL
MFC (Candida albicans [5]): 10 µg/mL
MIC (Candida albicans [5]): 7.5 µg/mL

C[C@@H]1[C@H](O)[C@@H](C)/C=C/C=C/C=C/C=C/C=C/C=C/C=C/[C@H](O[C@@H]2O[C@H](C)[C@@H](O)[C@H](N)[C@@H]2O)C[C@@H]2O[C@](O)(C[C@@H](O)C[C@@H](O)[C@H](O)CC[C@@H](O)C[C@@H](O)CC(=O)O[C@H]1C)C[C@H](O)[C@H]2C(=O)O [AMPHOTERICIN B]
MFC (Cryptococcus neoformans [6]): 0.31 µg/mL (≈ 0.335 µM)
MIC (Cryptococcus neoformans [6]): 0.16 µg/mL (≈ 0.173 µM)
MFC [7]: 0.57 µg/mL (≈ 0.617 µM)
MIC [7]: 0.57 µg/mL (≈ 0.617 µM)
MIC (Candida albicans [8]): 0.94 µg/mL (≈ 1.02 µM)
MFC (Aspergillus fumigatus [9]): 10 µg/mL (≈ 10.8 µM)
MIC (Aspergillus fumigatus [9]): 1.5 µg/mL (≈ 1.62 µM)
MIC (Candida albicans [10]): 1.88 µg/mL (≈ 2.03 µM)
MFC (Aspergillus flavus [11]): 5 µg/mL (≈ 5.41 µM)
IC50 (Vero): 4.7 µg/mL (≈ 5.09 µM)
Activity (Aspergillus niger [12]): inactive

OC(Cn1cncn1)(Cn1cncn1)c1ccc(F)cc1F [FLUCONAZOLE]
Activity (Aspergillus niger [13]): inactive
Activity (Aspergillus flavus [14]): inactive
Activity (Nakaseomyces glabratus [15]): inactive
MFC (Cryptococcus neoformans [1]): 25 µg/mL (≈ 81.6 µM)
MIC (Cryptococcus neoformans [1]): 9.38 µg/mL (≈ 30.6 µM)
Activity (Candida parapsilosis [16]): inactive
Activity (Candida albicans [17]): inactive
MFC (Cryptococcus neoformans [6]): 12.5 µg/mL (≈ 40.8 µM)
MIC (Cryptococcus neoformans [6]): 3.91 µg/mL (≈ 12.8 µM)
MIC (Candida albicans [18]): 0.94 µg/mL (≈ 3.07 µM)
Activity (Aspergillus fumigatus [19]): inactive
MFC [7]: 50 µg/mL (≈ 163 µM)
MIC [7]: 50 µg/mL (≈ 163 µM)
MIC (Candida albicans [20]): 10.4 µg/mL (≈ 33.9 µM)
Activity (Candida albicans [21]): inactive
MFC (Pichia kudriavzevii): 80 µg/mL (≈ 261 µM)
MIC (Pichia kudriavzevii): 45 µg/mL (≈ 147 µM)
MIC (Nakaseomyces glabratus [22]): 45 µg/mL (≈ 147 µM)
Activity (Candida albicans [23]): inactive
MIC (Candida parapsilosis [24]): 2.8 µg/mL (≈ 9.14 µM)
MIC (Candida albicans [10]): 0.35 µg/mL (≈ 1.14 µM)
MIC (Candida albicans [25]): 0.25 µg/mL (≈ 0.816 µM)
Activity (Candida albicans [26]): inactive
Activity (Aspergillus fumigatus [27]): inactive
Activity (Candida albicans [28]): inactive
MIC (Candida albicans [29]): 0.2 µg/mL (≈ 0.653 µM)
Activity (Candida albicans [30]): inactive
Activity (Aspergillus fumigatus [31]): inactive
MIC (Candida albicans [5]): 0.51 µg/mL (≈ 1.67 µM)
MIC (Candida tropicalis [32]): 13.1 µg/mL (≈ 42.8 µM)
Activity (Candida tropicalis [33]): inactive
Activity (Candida albicans [34]): inactive

CCCCCCCCCCC1(O)C=CC2=[N+](C)CCCN21.[I-] (centres undefined)
MFC (Cryptococcus neoformans [1]): 10 µg/mL
MIC (Cryptococcus neoformans [1]): 10 µg/mL
selectivity ratio [3]: 2
IC50 (Vero): 21.3 µg/mL
Activity (Aspergillus fumigatus [4]): inactive
MIC (Candida albicans [5]): 20 µg/mL
Activity (Candida albicans [35]): inactive

CCCCCCC1(O)C=CC2=[N+](C)CCCN21.[I-] (centres undefined)
Activity (Cryptococcus neoformans [36]): inactive
IC50 (Vero): > 25 µg/mL
Activity (Aspergillus fumigatus [4]): inactive
Activity (Candida albicans [35]): inactive

CCCCCCCCCCCCCCC1(O)C=CC2=[N+](C)CCCN21.[I-] (centres undefined)
MFC (Cryptococcus neoformans [1]): 0.31 µg/mL
MIC (Cryptococcus neoformans [1]): 0.31 µg/mL
MFC (Aspergillus fumigatus [2]): 5 µg/mL
MIC (Aspergillus fumigatus [2]): 1.88 µg/mL
MFC (Cryptococcus neoformans [6]): 0.31 µg/mL
MIC (Cryptococcus neoformans [6]): 0.23 µg/mL
MFC (Candida albicans [18]): 10 µg/mL
MFC [7]: 0.63 µg/mL
MIC [7]: 0.63 µg/mL
MIC (Candida albicans [20]): 1.25 µg/mL
selectivity ratio [3]: 53
MFC (Candida albicans [8]): 2.5 µg/mL
MIC (Candida albicans [25]): 1.88 µg/mL
IC50 (Vero): 16.5 µg/mL
MIC (Candida albicans [5]): 1.88 µg/mL
MFC (Aspergillus fumigatus [37]): 10 µg/mL
